Only some compounds are listed: those with a hit (about 3.5% of all), similar ones and a draw of the others.
MrgX1 antagonist: human MrgX1 receptor antagonism, primary screen; MRGX1-HEK293 calcium flux, Fluo-4, BAM8-22 antagonism; stronger effect = lower value; B-score at 10 µM; 310,000 compounds, 1.3% hits;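 active = calcium-response B-score plate-corrected more than 3 library SD below zero, starting fluorescence within 5 deviations, no agonist response on first addition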;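 also: peak minus trough fluorescence over baseline after final BAM8-22 challenge near maximal dose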
Target sequence (Q96LB2 whole entry, looked up): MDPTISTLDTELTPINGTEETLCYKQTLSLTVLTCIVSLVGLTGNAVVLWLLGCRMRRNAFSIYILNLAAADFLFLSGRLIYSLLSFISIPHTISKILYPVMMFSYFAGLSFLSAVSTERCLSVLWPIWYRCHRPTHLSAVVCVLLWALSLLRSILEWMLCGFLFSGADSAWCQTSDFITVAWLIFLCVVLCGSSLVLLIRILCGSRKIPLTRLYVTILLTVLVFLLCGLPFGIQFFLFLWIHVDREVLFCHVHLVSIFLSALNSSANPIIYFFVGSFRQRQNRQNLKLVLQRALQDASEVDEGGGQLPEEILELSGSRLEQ
MrgX1 agonist: human MrgX1 receptor agonism, primary screen. Q96LB2. MrgX1-HEK293 cells, Fluo-4 calcium fluorescence, agonist mode; stronger effect = higher value. B-score at 10 µM. 310,000 compounds, 0.44% hits. AID 588627;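 active = calcium response B-score plate-corrected fluorescence ratio at least 3 library SD, with starting fluorescence B-score inside 5 SD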
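Material: MrgX1-expressing HEK293 cells / Dosing: compound as first of three additions / Incubation: overnight seeding, then 1 h dark dye loading / Signal: Fluo-4 NW calcium fluorescence / Evaluation: B-scored fluorescence response ratio / Benchmarks: positive and negative control wells on each plate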
RGS4 block: human RGS4 inhibition; P49798; HEK293 M3R/RGS4 inducible, Fluo-4 calcium flux; stronger effect = higher value; triggered by carbachol at its EC20; B-score at 10 µM; 310,000 compounds, 0.45% hits; AID 463165;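 active = B-score, a plate-corrected calcium signal, over three deviations above library mean, with baseline fluorescence within five deviations of library mean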;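 also: RGS4 expression induced by doxycycline in cells with stable M3 receptor; B-score is computed from the integrated fluorescence ratio over baseline after carbachol; higher B-score means a larger calcium signal and so more RGS4 inhibition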
Target sequence (P49798 whole entry, looked up): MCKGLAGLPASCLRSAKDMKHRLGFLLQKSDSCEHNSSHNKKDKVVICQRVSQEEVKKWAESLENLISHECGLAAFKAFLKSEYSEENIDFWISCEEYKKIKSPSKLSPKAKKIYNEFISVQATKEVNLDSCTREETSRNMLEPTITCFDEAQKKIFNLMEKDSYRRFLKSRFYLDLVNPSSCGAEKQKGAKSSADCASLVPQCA
MrgX1 allo act: human MrgX1 positive allosteric modulation, primary screen | MrgX1-HEK293, Fluo-4 calcium flux, FDSS; stronger effect = higher value | B-score at 10 µM | AID 588675 | 310,000 compounds, 0.63% hits;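 active = plate-corrected calcium response at least 3 library SD above typical, normal starting fluorescence, not activating the receptor alone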;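 also: compound read alongside a low EC10 to EC30 dose of BAM8-22 agonist; peak minus trough fluorescence over baseline measured at the second addition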
RGS4 act: RGS4 potentiation or activation; HEK293 M3R/inducible RGS4, carbachol calcium flux Fluo4; stronger effect = lower value; B-score at 10 µM; 310,000 compounds, 0.92% hits; AID 463111;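 active = B-score of the integrated calcium signal more than 4 SD below the library mean, with starting fluorescence not abnormally high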;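 also: negative B-score means reduced calcium response which marks RGS4 activation or potentiation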
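Also added: carbachol at ECmax as muscarinic agonist stimulus; Assay system: HEK293 cells with stable M3R and inducible RGS4; Timing: overnight RGS4 induction, 30 min dye load 37 °C, 20 min compound RT; Measured by: Fluo4-AM (2 µM) calcium-flux fluorescence, kinetic read.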
RGS4 block valid: RGS4 inhibitor validation. shares compounds with RGS4 block. HEK293 M3R/RGS4, carbachol calcium Fluo-4 fluorescence; carbachol added at its EC20; 0 = buffer wells, 100 = carbachol control. calcium response, % at 10 µM. 1,700 compounds, 65% hits. AID 492999;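 active = duplicate-averaged calcium response above the buffer-only control mean plus 5 SD of those controls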;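 also: integrated fluorescence ratio F max minus min over baseline F0; higher response in RGS4-induced cells means RGS4 inhibition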
M3R Ca ctr: checks RGS4 inhibitor effects in non-induced HEK293 M3R cells; shares compounds with RGS4 block; carbachol calcium Fluo-4; submaximal (EC20) carbachol stimulus; buffer wells 0%, carbachol control wells 100%; activity (percent), % at 10 µM; 1,900 compounds, 20% hits; AID 493000; call rule not given here;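 also: RGS4 induction absent so cells express M3R without RGS4; higher means more calcium signal and flags a non-specific hit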
M3R basal Ca ctr: second counter-screen for RGS4 inhibitors: non-induced cells without carbachol; HEK293 M3R/RGS4 non-induced, Fluo-4 calcium, no carbachol; normalised: buffer wells 0%, carbachol wells 100%; calcium response (agonist-mode artifact), % at 10 µM; 1,900 compounds, 22% hits; shares compounds with RGS4 block;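 active = duplicate-averaged calcium rise in uninduced cells above buffer wells' mean plus 5 SD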
Numbers without * were called inactive; i = inactive; . = no result shown.

SMILES	MrgX1 antagonist	MrgX1 agonist	RGS4 block	MrgX1 allo act	RGS4 act	RGS4 block valid	M3R Ca ctr	M3R basal Ca ctr
Cc1c(O)c(CN2CCCC2)cc2c1oc(=O)c1ccccc12	i	i	i	i	i	.	.	.
Cc1ccc(NC(=O)CNC(=O)Cn2cnc3sc(C)c(C)c3c2=O)cc1F	i	i	6.92*	i	i	19.0%*	47.5%*	i
N#Cc1c(N2C(=O)Nc3ccccc3N2O)sc2c1CCCCCC2	i	i	5.24*	i	i	15.5%*	41.5%*	i
O=C(COC(=O)c1ccc2ccccc2c1)Nc1ncc(C(F)(F)F)cc1Cl	i	i	i	i	i	.	.	.
Nc1c(C(=O)c2ccccc2)sc2c1c(=O)[nH]c(=O)n2-c1ccccc1	i	i	i	i	i	.	37.5%*	i
O=C(NCc1ccc(F)cc1)C(c1ccc(Cl)cc1)N(C(=O)c1csnn1)C1CC1 (stereo not drawn)	i	i	i	i	i	.	.	.
Nc1nc2c(ncn2[C@H]2C[C@H](O)[C@@H](CO)O2)c(=O)[nH]1	i	i	i	i	i	.	.	.
CC(=O)c1cccc(Nc2nc(-c3sc(C)nc3C)cs2)c1	i	i	i	i	i	.	.	.
Nc1cc(=O)[nH]c(SCc2nc3ccccc3n2Cc2ccccc2)n1	i	i	i	i	i	.	.	.
CC(=O)N1CC(=O)N=C1SCC(=O)Nc1nc(-c2ccccc2)c(-c2ccccc2)s1	i	i	8.68*	i	i	29.0%*	i	i
COc1cccc(C(=O)NC(=S)Nc2ccc(N3CCCC3)cc2)c1	i	i	i	i	i	.	.	.
CCOC(=O)Cc1csc(NC(=O)Nc2ccc(Cl)cc2)n1	i	i	i	i	i	.	.	.
CCOc1ccc(-c2csc(NC(=O)c3ccco3)n2)cc1	i	i	4.98*	i	i	5.0%*	i	i
O=C(Nc1ccccc1Oc1ccccc1)c1ccccc1F	i	i	i	i	i	.	.	.
Cc1cccc(Nc2nc(N)c([N+](=O)[O-])c(NCc3ccco3)n2)c1	i	i	i	i	i	i	i	i
COc1ccc(S(=O)(=O)/N=C2/C=CC(=O)C(C)=C2C)cc1	i	i	i	i	i	.	.	.
CCOC(=O)[C@@H]1[C@H]2COc3ccccc3[C@H]2N2C(=O)N(c3ccc(C(F)(F)F)cc3)C(=O)[C@]12C	i	i	i	i	i	i	i	i
COc1ccccc1-c1nnc2n1N=C(c1ccc(O)c(O)c1)CS2	i	i	i	i	i	.	i	i
CCOC(=O)[C@@H]1[C@H]2COc3ccccc3[C@H]2N2C(=O)N(c3ccccc3)C(=O)[C@]12C	i	i	i	i	i	i	i	i
Cc1cc2cc(C)c(NCCNC(=O)c3ccccc3F)nc2cc1C	i	i	i	i	i	i	i	i
CCCn1c(=O)c(C#N)cn(C2CC2)c1=O	i	i	i	i	i	.	.	.
O=C1NN(c2cccc(Br)c2)C(=O)/C1=C\c1ccccc1	i	i	18.3*	i	i	16.5%*	32.0%*	14.0%*
CCOC(=O)c1sc(=S)n(-c2ccccc2)c1N(C(C)=O)C(C)=O	i	i	4.87*	i	i	i	i	i
CCC(=O)NCCc1nc2cc(NC(=O)c3ccco3)ccc2n1C	i	i	i	i	i	i	i	i
COc1ccc(-c2nc3ccccc3c(=O)n2CCOc2ccc(C)cc2C)cc1	i	i	i	i	i	.	.	.
SMILES	MrgX1 antagonist	MrgX1 agonist	RGS4 block	MrgX1 allo act	RGS4 act	RGS4 block valid	M3R Ca ctr	M3R basal Ca ctr
CCCCn1c(SCC(=O)NCc2ccco2)nc2ccc(N3CCOCC3)cc2c1=O	i	i	5.01*	i	i	i	i	i
CC(=O)N1c2ccccc2C2(C)C(C1(C)C)C2(Cl)Cl (stereo not drawn)	i	i	i	i	i	.	.	.
c1cc2c3c(cccc3c1)C(N1CCOCC1)=N2	i	i	i	i	i	.	.	.
CCOCCCNC(=O)CN1C(=O)COc2ccc(S(=O)(=O)N3CCCCCC3)cc21	i	i	i	i	i	i	i	i
COc1ccc(C(=O)/C=C/c2ccsc2)cc1CSCC(=O)O	i	i	4.99*	i	i	10.0%*	i	i
Cc1cc(NC(=O)CC2Oc3ccccc3NC2=O)ccc1Br (stereo not drawn)	i	i	i	i	i	.	.	.
Cc1cc2nc(SCCOC(=O)Nc3ccccc3)nc(C)c2cc1C	i	i	i	i	i	.	.	.
CC(Oc1cc2oc(=O)c3c(c2cc1Cl)CCC3)C(=O)NCc1ccccn1 (stereo not drawn)	i	i	i	i	i	.	.	.
O=C1NN(c2ccccc2)C(=O)/C1=C\c1ccc2c(c1)OCO2	i	i	7.68*	i	i	i	i	i
Cc1ccc(NC(=O)C2CCCN(S(=O)(=O)c3ccc4[nH]c(=O)ccc4c3)C2)cc1C (stereo not drawn)	i	i	i	i	i	.	.	.
CCn1c2ccccc2c2cc(NC(=O)CSc3nnc(-c4ccc(OC)cc4)n3N)ccc21	i	i	5.26*	i	i	10.0%*	i	i
O=C(CSc1nc2ccccc2[nH]1)N=Nc1c(O)[nH]c2ccccc12	i	i	4.99*	i	i	i	i	i
Cc1ccccc1-n1nc(C(=O)c2cccs2)cc(-c2nc3ccccc3[nH]2)c1=N	i	i	i	i	i	.	.	.
N#CC1=C(N)N=C(SCc2cccc3ccccc23)C(C(N)=O)C12CCCCC2 (stereo not drawn)	i	i	5.9*	i	i	16.5%*	i	i
Cc1ccccc1OCC(=O)Nc1ccc(C)c(S(=O)(=O)N2CCCCCC2)c1	i	i	i	i	i	.	.	.

Screening data (PubChem BioAssay)
